Not all results are given here.
Apaf1 activ – human Apaf-1 activation; activity change, negative = activation, % at 20 µM; Apaf-1 apoptosome caspase-3 activation, DEVD-Rh110 fluorescence; hits give low values; actives 0.31% (n = 330,000); AID 489031; O14727;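 active means activity change at or below -40% at 20 µM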
Target sequence (O14727 whole entry, looked up): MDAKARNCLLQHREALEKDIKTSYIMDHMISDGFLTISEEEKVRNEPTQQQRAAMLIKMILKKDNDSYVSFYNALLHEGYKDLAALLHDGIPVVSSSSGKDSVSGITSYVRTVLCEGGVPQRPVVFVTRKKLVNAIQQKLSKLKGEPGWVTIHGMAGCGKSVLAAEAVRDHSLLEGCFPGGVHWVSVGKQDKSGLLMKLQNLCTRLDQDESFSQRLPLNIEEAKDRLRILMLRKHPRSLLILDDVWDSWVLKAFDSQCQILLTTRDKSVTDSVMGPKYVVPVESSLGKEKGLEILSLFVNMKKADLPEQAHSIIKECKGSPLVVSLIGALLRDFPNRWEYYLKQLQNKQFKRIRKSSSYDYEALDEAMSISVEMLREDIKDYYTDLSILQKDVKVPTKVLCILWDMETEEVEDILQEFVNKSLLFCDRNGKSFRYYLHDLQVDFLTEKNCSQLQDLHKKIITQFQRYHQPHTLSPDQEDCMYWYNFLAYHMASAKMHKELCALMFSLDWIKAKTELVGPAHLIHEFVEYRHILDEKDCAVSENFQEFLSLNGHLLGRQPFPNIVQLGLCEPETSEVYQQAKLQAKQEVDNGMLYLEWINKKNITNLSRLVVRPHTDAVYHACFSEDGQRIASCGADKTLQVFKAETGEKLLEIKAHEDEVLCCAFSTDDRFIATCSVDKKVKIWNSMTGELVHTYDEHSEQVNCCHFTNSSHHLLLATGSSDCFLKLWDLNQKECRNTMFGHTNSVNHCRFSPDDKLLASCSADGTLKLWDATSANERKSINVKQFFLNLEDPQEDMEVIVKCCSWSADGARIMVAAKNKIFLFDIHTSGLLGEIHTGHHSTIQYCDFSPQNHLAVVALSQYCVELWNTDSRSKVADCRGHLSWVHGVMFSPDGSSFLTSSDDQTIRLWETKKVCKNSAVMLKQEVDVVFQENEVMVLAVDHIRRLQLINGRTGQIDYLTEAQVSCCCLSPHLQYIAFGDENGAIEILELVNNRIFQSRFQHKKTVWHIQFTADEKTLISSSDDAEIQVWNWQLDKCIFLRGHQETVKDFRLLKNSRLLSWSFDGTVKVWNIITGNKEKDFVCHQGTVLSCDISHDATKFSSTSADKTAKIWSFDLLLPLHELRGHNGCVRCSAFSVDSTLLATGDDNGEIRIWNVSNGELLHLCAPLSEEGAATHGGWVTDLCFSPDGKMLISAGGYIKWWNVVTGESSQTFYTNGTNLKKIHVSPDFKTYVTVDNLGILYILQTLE
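Schedule: 30 min preincubation, 50 min reaction, room temperature / System: biochemical Apaf-1 apoptosome reconstitution / Medium: 20 mM HEPES pH 7.5 with CHAPS, BSA / Evaluation: Caspase-3 cleavage activity downstream of Apaf-1 activation / Detection: Caspase-3-released Rh110 fluorescence, 540 nm emission, 480 nm excitation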
Rh110 act interf – interferes with Rh110 fluorescence, flagging false Apaf-1 activators. shares compounds with Apaf1 activ. Rh110 fluorescence interference, quenched caspase reaction, Ex480/Em540. fluorescence interference (activity change), % at 20 µM, hits read low. 980 tested, under 10 active;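 active means mean activity change at or below -40% when tested at 20 µM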
Apaf-1 act conf – Apaf-1 (human) activation, single-dose confirmed | AID 504617 | activity change, negative = activation, % at 20 µM | reconstituted apoptosome caspase-3 activity, DEVD-Rh110 fluorescence; hits give low values | shares compounds with Apaf1 activ | actives 5% (n = 980);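 active means mean activity change at or below -40%, meaning activation of 40% or more, at 20 µM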
Apaf1 act interf – shows fluorescence interference in the Apaf-1 activator assay format. shares compounds with Apaf1 activ. fluorescence interference counterscreen. 55 tested, under 10 active. EC50, µM; call rule not given here
Active calls of the source: *; nt = not tested or not shown.

SMILES	Apaf1 activ	Rh110 act interf	Apaf-1 act conf	others
CCOC(=O)CC1C(=O)NCCN1C(=O)c1sc2ccccc2c1Cl (centres undefined)	-260*	-2	12
CNc1cc(C)c(C#N)c2nc3ccccc3n12	-58*	7	3
O=C(NCCCn1ccnc1)c1cn(Cc2ccc(F)cc2)nn1	-41*	4	0
CC(=O)[C@@H]1[C@@H]2C(=O)N(C3CCCCC3)C(=O)[C@@H]2C2c3ccccc3C=CN21 (some centres undefined)	84	nt	nt
COc1ccc(C2(c3ccc(OC)cc3)NC(=O)N(CC(=O)Nc3ccc(N4CCOCC4)cc3)C2=O)cc1	41	nt	nt
O=C1Cc2ccccc2C(=O)N1Cc1ccccc1	52	nt	nt
C[C@@H]1[C@H]2[C@@H]3CC[C@@H](C3)[C@H]2CN[C@H]1c1cn(Cc2ccccc2)c2ccccc12	62	nt	nt
C=C(C)C(=O)Nc1cccc(C2=NOC3(C2)C[C@H](C(N)=O)N(C(=O)c2ccccc2)C3)c1 (some centres undefined)	-64*	-7	-59*	Apaf1 act interf=>100
COc1ccc(-c2nn(-c3ccccc3)cc2/C=C(/C#N)C(N)=O)cc1[N+](=O)[O-]	-57*	12	-23
COc1cc(/C=C2\SC(=O)N(c3cccc(Cl)c3)C2=O)cc([N+](=O)[O-])c1O	-142*	3	-132*	Apaf1 act interf=>100
Cc1nn(CCc2nn[nH]n2)c2nc(-c3ccc(C4CCCCC4)cc3)cc(C(F)(F)F)c12	60	nt	nt
CC1=NN(c2ccc(F)cc2)C(=O)C1C(c1cccc(O)c1)c1c(C)[nH]n(-c2ccc(F)cc2)c1=O (centres undefined)	91	nt	nt
CCCCOc1cc(C(=O)OCCN(CC)CC)ccc1N	3	nt	nt
COc1ccc(CCn2c(N)c(C#N)c3nc4ccccc4nc32)cc1OC	60	nt	nt
Nc1nc2c(s1)CCc1c-2cnn1-c1ccccc1	93	nt	nt
O=S(=O)(NCC(c1ccccc1)N1CCNCC1)c1ccc(Cl)cc1 (centres undefined)	43	nt	nt
Cc1cc(C)nc(/N=c2/ssnc2Cl)c1	71	nt	nt
C=CCOc1c(Cl)cc(CNc2ccc(N(C)C)cc2)cc1OC	64	nt	nt
O=C(c1ccco1)[C@@H]1[C@@H]2C(=O)N(c3ccc(F)cc3)C(=O)[C@@H]2C2c3ccccc3C=CN21 (some centres undefined)	83	nt	nt
COc1ccccc1-c1sc2ccccc2c1-c1ccc(OCCN2CCCCC2)cc1	62	nt	nt
C/C=N/NC(=O)c1cc(Br)ccc1O	57	nt	nt
O=C(Cc1cc(=O)[nH][nH]1)N/N=C/c1cccc2ccccc12	54	nt	nt
CNC[C@@H]1Oc2ccc(NC(=O)Nc3cccc4ccccc34)cc2C(=O)N([C@@H](C)CO)C[C@@H]1C	57	nt	nt
Cc1noc(/C=C/c2cccs2)c1S(=O)(=O)N1CCC(C(=O)NCCCN2CCC(C)CC2)CC1	40	nt	nt
COc1ccc(NS(=O)(=O)c2cc(C(=O)N3CCC3)ccc2C)cc1	48	nt	nt
SMILES	Apaf1 activ	Rh110 act interf	Apaf-1 act conf	others
CCc1ccc(S(=O)(=O)/N=C2\C=C(NS(=O)(=O)c3ccccc3)C(=O)c3ccccc32)cc1	57	nt	nt
COc1ccc(-n2c(N)c(C(=O)NCC3CCCO3)c3nc4ccccc4nc32)c(OC)c1 (centres undefined)	66	nt	nt
O=C(NCCO)Nc1ccc2nc(-c3ccco3)c(-c3ccco3)nc2c1	71	nt	nt
CCN(CC)CCCNC1=C(Cl)C(=O)c2ccccc2C1=O	50	nt	nt
Cc1cc(C)c(S(=O)(=O)/N=C2\C=C(Nc3ccc(C(=O)O)cc3)C(=O)c3ccccc32)c(C)c1	89	nt	nt
CCOC(=O)C1CCCN(C2CCN(Cc3nc(Cc4ccccc4)no3)CC2)C1 (centres undefined)	-72*	0	11
COc1cccc(NC(=S)NC(=O)c2cncc(Br)c2)c1	-318*	-1	10
Cc1ccc(S(=O)(=O)N2CCC(C(=O)OCC(=O)N(C)CC(=O)Nc3ccc(F)cc3)CC2)cc1C	52	nt	nt
Cc1ccc(NC(=O)c2ccc(CN3CCc4ccccc4C3)cc2)cc1	48	nt	nt
CCN1CCN(CCc2nc3cc(NC(=O)COc4ccccc4)ccc3n2C)CC1	51	nt	nt
Cc1cc(SCC(=O)OC(C)C(=O)N(C)c2ccccc2)nc2ccccc12 (centres undefined)	-324*	-1	8
COc1ccc2[nH]c3c4c(ccc3c2c1)C(=O)C=CC4=O	45	nt	nt
N#Cc1ccc(C23CC4(C2)[C@H](CN(Cc2ccc(-c5ccccc5)cc2)[C@@H]4c2ccccc2)C3c2ccc(C(F)(F)F)cc2)cc1 (some centres undefined)	45	nt	nt
CN(CC(=O)Nc1ccc(F)cc1)C(=O)C1CC(=O)N(Cc2ccccc2)C1 (centres undefined)	44	nt	nt
COC(CNC(=O)c1ccc2c3c(onc13)-c1ccccc1C2=O)OC	73	nt	nt
CCCCCOC(=O)c1c(N)n(CCOC)c2nc3ccccc3nc12	94	nt	nt
C/C(=C\C(=S)Nc1ccccc1)Nc1ccc2ccccc2c1	41	nt	nt
COc1ccc(C[C@H]2CN3C(=NC[C@@H]3Cc3ccccc3)N2C[C@H](C)NC(=O)CCC2CCCCC2)cc1	52	nt	nt
CCO/C=C1/C(=O)N(Cc2ccccc2)C(=O)c2ccccc21	62	nt	nt
COc1ccc2c(c1)c(=O)oc1cc(O)ccc12	-299*	2	10
COC1=C(Nc2ccccc2)C(=O)c2ccccc2C1=O	61	nt	nt
Cc1ccc(C)c(S(=O)(=O)/N=C2\C=C(NS(=O)(=O)c3ccccc3)C(=O)c3ccccc32)c1	78	nt	nt	Apaf1 act interf=>100
Cc1ccccc1NC(=O)NC1CCCCCCC1	-63*	4	6
CCCCc1nc(C(N)=O)c2[nH]c(=O)n(-c3ccc(OCC)cc3)c2n1	-157*	0	9
COc1cc(-c2ccc(Nc3ccccc3C(=O)O)c(OC)c2)ccc1Nc1ccccc1C(=O)O	48	nt	nt
SMILES	Apaf1 activ	Rh110 act interf	Apaf-1 act conf	others
CC(=O)OCCCNc1cc(Sc2nc3ccccc3s2)c2nonc2c1[N+](=O)[O-]	96	nt	nt
O=C1/C(=N\S(=O)(=O)c2cccs2)C([n+]2ccc(CCCc3ccccc3)cc2)=C([O-])c2ccccc21	46	nt	nt
COc1cc(N)c(Cc2nccc3cc(OC)c(OC)cc23)cc1OC	47	nt	nt
COc1ccc(OCc2cc(C(=O)N3CCSCC3)no2)c(Cl)c1	-153*	7	13
O=c1[nH]c(Nc2ccccn2)cc2ccccc12	91	nt	nt
CCCCNc1c(-c2ccc(OC)c(Sc3ccc(OC)cc3)c2)nc2cnccn12	43	nt	nt
Cn1c(=O)c2c(-c3ccc(C(C)(C)C)cc3)n(N3CCOCC3)cc2n(C)c1=O	-60*	14	16
COCCn1c(=S)[nH]c2cc(C(=O)N3CCN(c4cccc(Cl)c4)CC3)ccc2c1=O	-324*	8	24
CCC(C)Sc1cccc(-c2nc3cc(C)ccn3c2NC2CCCCC2)c1 (centres undefined)	41	nt	nt
N#C/C(=C/c1cn(-c2ccccc2)nc1-c1cccc(OCc2ccc(F)cc2)c1)C(=O)NCCCn1ccnc1	44	nt	nt
O=C1/C(=C/c2ccccn2)SC(=S)N1c1ccc(O)cc1	-47*	-1	-10
